Measured values collected from several papers.
Protocols differ between the studies behind these lines.
Target: Sigma intracellular receptor 2 (Tmem97, Rattus norvegicus, UniProt Q5U3Y7)
Read-out: ligand displacement
Technique: radioligand
One construct used (Q5U3Y7 1-176): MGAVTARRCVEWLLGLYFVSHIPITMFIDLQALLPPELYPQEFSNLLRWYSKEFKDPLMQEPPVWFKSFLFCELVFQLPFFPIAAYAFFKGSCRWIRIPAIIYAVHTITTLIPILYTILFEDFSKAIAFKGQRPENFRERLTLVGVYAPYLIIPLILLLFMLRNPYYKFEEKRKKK

Compound	setting	Ki
COc1cc2c(cc1OC)CN(CCCCn1ccc3c(OC)cccc31)CC2	cell membranes	7.73 nM
O=C(NCCN1CCCCC1)c1ccc(O)c(Br)c1	cell membranes	> 10000 nM
COc1cc2c(cc1OC)CN(C(C)CCc1ccc(O)cc1)CC2 (stereo not shown)		4.92 nM
COc1ccc2ccn(CCCCN3Cc4cc(OC)c(OC)cc4C3)c2c1	cell membranes	9.46 nM
CN(C)C(=S)N/N=C1/C(=O)Nc2ccccc21	cell membranes	> 10000 nM
O=C(NCCN1CCCCC1)c1cc(Br)ccc1OCCCF	cell membranes	92.9 nM
COc1cc2c(cc1OC)C(=O)N(CCCCN1C(=O)/C(=N\NC(=S)N(C)C)c3ccccc31)CC2	cell membranes	> 10000 nM
COc1ccc(CCC(C)N2CCc3cc(OC)c(OC)cc3C2)cc1 (stereo not shown)		0.59 nM
O=C(NCCN1CCCCC1)c1ccc(OCCCF)c(Br)c1	cell membranes	28.3 nM
COc1ccc2c(ccn2CCCCN2CCc3cc(OC)c(OC)cc3C2)c1	cell membranes	4.4 nM
